Experimental data reported in ChEMBL document CHEMBL4706672 (J Med Chem, 2021).
Active and inactive are the calls of the source. No cut-off for these calls is given here.

Legend:
[1] = Upregulation of SYNC protein levels in human BxPC-3 cells incubated for 16 hrs by proteomic analysis; format: functional
Summary of the method: (§1)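 BxPC-3 cells exposed 16 h in triplicate (control, PROTAC) or duplicate (other arms); lysed in RIPA at 4 °C, 75 μg protein per sample. Reduced with DTT (1 h, 55 °C), alkylated with 2-chloroacetamide, acetone-precipitated, trypsin-digested overnight at 37 °C, TMT 10plex labelled, relative quantitation by LC-tandem MS.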

[2] = target: Protein cereblon/Carbohydrate sulfotransferase 14 (Homo sapiens) (UniProt Q96SW2+Q8NCH0); assay: Protac activity at CRBN/CHST14 in human BxPC-3 cells assessed as CHST14 degradation incubated for 16 hrs by proteomic analysis; format: cell-based
Summary of the method: (§2)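 TMT 10plex proteomics. […] Samples (75 μg) were reduced with DTT, alkylated with 2-chloroacetamide, acetone-precipitated, trypsin-digested overnight at 37 °C and TMT-labeled for LC-MS/MS relative quantitation.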

BXPC-3 [3] = assay: Antiproliferative activity against ZFP91 knockdown human BxPC-3 cells assessed as reduction in cell viability incubated for 48 hrs by MTT assay; format: functional, cell-based; settings: BXPC-3, 48 h
Summary of the method: (§3)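 BxPC-3 cells were transfected with ZFP91 siRNA or scrambled control siRNA using Lipofectamine RNAiMAX in Opti-MEM, 5 pmol siRNA per complex. Compound was added together with the siRNA complex.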

[4] = target: Protein cereblon/Adhesion G-protein coupled receptor G1 (Homo sapiens) (UniProt Q96SW2+Q9Y653); assay: Protac activity at CRBN/ADGRG1 in human BxPC-3 cells assessed as ADGRG1 degradation incubated for 16 hrs by proteomic analysis; format: cell-based; summary of the method: as §2
[5] = Upregulation of RhoB protein levels in human BxPC-3 cells incubated for 16 hrs by proteomic analysis; format: functional; summary of the method: as §1
[6] = target: Protein cereblon/G2/mitotic-specific cyclin-B1 (Homo sapiens) (UniProt P14635+Q96SW2); assay: Protac activity at CRBN/CCNB1 in human BxPC-3 cells assessed as CCNB1 degradation incubated for 16 hrs by proteomic analysis; format: cell-based; summary of the method: as §2
[7] = Selectivity index, ratio of IC50 for antiproliferative activity against human HEK293 cell by MTT assay to IC50 for inhibition of IL-6 induced STAT3 transcription in human HEK293 cells
Summary of the method: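 HEK-293 cells carrying an SIE-luc2P STAT3 reporter, seeded 10,000/well, stimulated with IL6 at 100 ng/ml for 24 h, then given compound for 24 h; luciferase reagent added and luminescence read after 5 min. A parallel 24 h MTT assay was run in the same cells. Mean ± SD of three independent experiments.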

[8] = target: Protein cereblon/Epithelial discoidin domain-containing receptor 1 (Homo sapiens) (UniProt Q08345+Q96SW2); assay: Protac activity at CRBN/DDR1 in human BxPC-3 cells assessed as DDR1 degradation incubated for 16 hrs by proteomic analysis; format: cell-based; summary of the method: as §2
[9] = Upregulation of DNAJB9 protein levels in human BxPC-3 cells incubated for 16 hrs by proteomic analysis; format: functional; summary of the method: as §1
[10] = target: Protein cereblon/Protein PRRC2B (Homo sapiens) (UniProt Q96SW2+Q5JSZ5); assay: Protac activity at CRBN/PRRC2B in human BxPC-3 cells assessed as PRRC2B degradation incubated for 16 hrs by proteomic analysis; format: cell-based; summary of the method: as §2
[11] = target: Protein cereblon/Apoptosis-stimulating of p53 protein 2 (Homo sapiens) (UniProt Q96SW2+Q13625); assay: Protac activity at CRBN/TP53BP2 in human BxPC-3 cells assessed as TP53BP2 degradation incubated for 16 hrs by proteomic analysis; format: cell-based; summary of the method: as §1
BXPC-3 [12] = assay: Antiproliferative activity against human BxPC-3 cells harboring ZFP91siRNA assessed as reduction in cell viability incubated for 48 hrs by MTT assay; format: functional, cell-based; settings: BXPC-3, 48 h; summary of the method: as §3
[13] = target: Protein cereblon/Laminin subunit beta-1 (Homo sapiens) (UniProt P07942+Q96SW2); assay: Protac activity at CRBN/LAMB1 in human BxPC-3 cells assessed as LAMB1 degradation incubated for 16 hrs by proteomic analysis; format: cell-based; summary of the method: as §2
Chain of Protein cereblon/Laminin subunit beta-1 (Homo sapiens) (P07942 whole entry, looked up): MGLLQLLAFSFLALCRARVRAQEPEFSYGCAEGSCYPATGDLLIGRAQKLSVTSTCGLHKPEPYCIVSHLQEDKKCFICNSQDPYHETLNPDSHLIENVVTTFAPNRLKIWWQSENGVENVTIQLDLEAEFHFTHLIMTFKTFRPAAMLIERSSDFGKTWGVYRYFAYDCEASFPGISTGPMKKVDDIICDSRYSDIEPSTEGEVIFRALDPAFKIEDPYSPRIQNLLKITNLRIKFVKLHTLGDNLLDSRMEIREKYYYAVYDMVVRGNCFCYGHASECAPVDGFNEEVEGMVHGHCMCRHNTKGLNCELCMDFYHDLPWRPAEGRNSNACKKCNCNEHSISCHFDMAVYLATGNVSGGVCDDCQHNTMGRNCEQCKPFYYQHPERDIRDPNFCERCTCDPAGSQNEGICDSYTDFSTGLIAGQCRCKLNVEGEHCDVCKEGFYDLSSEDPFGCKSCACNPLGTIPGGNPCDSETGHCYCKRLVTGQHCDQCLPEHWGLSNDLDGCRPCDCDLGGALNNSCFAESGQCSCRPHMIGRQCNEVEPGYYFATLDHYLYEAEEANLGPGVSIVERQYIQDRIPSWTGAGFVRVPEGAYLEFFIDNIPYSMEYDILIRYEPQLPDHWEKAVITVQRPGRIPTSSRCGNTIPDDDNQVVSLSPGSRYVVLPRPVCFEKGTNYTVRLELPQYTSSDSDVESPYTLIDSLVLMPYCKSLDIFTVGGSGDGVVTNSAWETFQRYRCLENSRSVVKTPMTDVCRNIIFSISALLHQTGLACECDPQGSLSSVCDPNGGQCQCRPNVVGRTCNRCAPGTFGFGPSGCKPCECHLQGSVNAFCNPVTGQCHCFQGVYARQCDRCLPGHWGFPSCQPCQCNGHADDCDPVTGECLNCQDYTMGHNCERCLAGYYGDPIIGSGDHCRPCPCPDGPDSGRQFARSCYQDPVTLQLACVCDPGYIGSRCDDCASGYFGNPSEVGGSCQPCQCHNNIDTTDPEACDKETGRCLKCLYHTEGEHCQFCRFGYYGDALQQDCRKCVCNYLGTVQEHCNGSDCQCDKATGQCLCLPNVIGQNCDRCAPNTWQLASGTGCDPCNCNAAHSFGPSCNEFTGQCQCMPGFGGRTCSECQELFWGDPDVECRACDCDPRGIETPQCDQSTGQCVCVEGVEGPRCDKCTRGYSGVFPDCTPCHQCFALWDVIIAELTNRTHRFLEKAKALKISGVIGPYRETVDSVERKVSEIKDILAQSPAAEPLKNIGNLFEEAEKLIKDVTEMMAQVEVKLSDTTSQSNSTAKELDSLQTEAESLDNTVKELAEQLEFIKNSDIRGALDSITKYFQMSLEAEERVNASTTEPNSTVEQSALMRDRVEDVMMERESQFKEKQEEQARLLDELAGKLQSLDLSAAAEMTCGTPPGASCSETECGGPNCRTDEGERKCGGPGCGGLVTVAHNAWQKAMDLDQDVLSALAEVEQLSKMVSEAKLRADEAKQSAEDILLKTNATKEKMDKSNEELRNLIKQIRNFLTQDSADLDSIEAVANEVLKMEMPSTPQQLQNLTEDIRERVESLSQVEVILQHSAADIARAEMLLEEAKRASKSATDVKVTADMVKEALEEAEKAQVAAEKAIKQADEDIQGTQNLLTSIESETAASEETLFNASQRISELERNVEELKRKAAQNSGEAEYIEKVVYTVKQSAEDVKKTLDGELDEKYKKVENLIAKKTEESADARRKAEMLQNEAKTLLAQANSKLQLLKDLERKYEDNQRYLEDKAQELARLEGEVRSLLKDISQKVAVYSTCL
Chain of Protein cereblon/Laminin subunit beta-1 (Homo sapiens) (Q96SW2 whole entry, looked up): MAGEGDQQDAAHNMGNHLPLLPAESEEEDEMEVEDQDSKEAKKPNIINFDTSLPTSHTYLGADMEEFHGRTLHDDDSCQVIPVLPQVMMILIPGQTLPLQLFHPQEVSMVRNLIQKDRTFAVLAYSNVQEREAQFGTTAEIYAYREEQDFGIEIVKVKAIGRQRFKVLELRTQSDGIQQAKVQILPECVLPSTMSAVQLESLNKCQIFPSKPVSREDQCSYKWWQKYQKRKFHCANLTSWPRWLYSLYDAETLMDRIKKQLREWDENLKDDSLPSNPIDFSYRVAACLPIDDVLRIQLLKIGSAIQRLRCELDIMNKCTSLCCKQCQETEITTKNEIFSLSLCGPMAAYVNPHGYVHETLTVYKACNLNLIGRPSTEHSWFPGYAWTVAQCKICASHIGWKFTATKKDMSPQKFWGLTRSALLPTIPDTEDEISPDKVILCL

[14] = target: Protein cereblon/45 kDa calcium-binding protein (Homo sapiens) (UniProt Q96SW2+Q9BRK5); assay: Protac activity at CRBN/SDF4 in human BxPC-3 cells assessed as SDF4 degradation incubated for 16 hrs by proteomic analysis; format: cell-based; summary of the method: as §2
[15] = target: Protein cereblon/Cyclin-D1-binding protein 1 (Homo sapiens) (UniProt Q96SW2+O95273); assay: Protac activity at CRBN/CCNDBP1 in human BxPC-3 cells assessed as CCNDBP1 degradation incubated for 16 hrs by proteomic analysis; format: cell-based; summary of the method: as §2
Chain of Protein cereblon/Cyclin-D1-binding protein 1 (Homo sapiens) (O95273 whole entry, looked up): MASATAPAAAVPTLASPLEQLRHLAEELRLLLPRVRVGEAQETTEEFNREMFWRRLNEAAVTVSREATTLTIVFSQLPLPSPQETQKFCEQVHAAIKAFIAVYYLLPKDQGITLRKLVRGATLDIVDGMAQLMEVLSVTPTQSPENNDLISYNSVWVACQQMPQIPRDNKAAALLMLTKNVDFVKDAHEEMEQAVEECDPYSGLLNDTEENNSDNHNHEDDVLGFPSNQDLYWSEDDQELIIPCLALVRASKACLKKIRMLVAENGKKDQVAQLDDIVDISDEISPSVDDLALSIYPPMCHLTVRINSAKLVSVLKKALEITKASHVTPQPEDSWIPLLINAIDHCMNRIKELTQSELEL
Chain of Protein cereblon/Cyclin-D1-binding protein 1 (Homo sapiens) (Q96SW2 whole entry, looked up): as the sequence (Q96SW2 whole entry, looked up) above

BXPC-3 [16] = assay: Reduction in NQO1 expression in human BxPC-3 cells at 2 to 6 uM incubated for 16 hrs in presence of protein synthesis inhibitor cycloheximide by western blot analysis; settings: dose 2-6 µM
[17] = target: Protein cereblon/Methylated-DNA--protein-cysteine methyltransferase (Homo sapiens) (UniProt P16455+Q96SW2); assay: Protac activity at CRBN/MGMT in human BxPC-3 cells assessed as MGMT degradation incubated for 16 hrs by proteomic analysis; format: cell-based; summary of the method: as §2
Chain of Protein cereblon/Methylated-DNA--protein-cysteine methyltransferase (Homo sapiens) (P16455 whole entry, looked up): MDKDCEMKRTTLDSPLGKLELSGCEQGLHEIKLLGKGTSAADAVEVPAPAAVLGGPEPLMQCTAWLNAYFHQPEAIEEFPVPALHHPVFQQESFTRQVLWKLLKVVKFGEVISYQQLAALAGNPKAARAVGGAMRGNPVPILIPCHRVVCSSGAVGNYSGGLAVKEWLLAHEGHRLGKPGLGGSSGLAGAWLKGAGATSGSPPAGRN
Chain of Protein cereblon/Methylated-DNA--protein-cysteine methyltransferase (Homo sapiens) (Q96SW2 whole entry, looked up): as the sequence (Q96SW2 whole entry, looked up) above

BXPC-3 [18] = assay: Inhibition of colony formation in human BxPC-3 cells assessed as reduction in colony formation at 0.06 to 0.5 uM incubated for 7 to 10 days in presence of NQO1 inhibitor dicoumarol; settings: dose 0.06-0.5 µM
[19] = Upregulation of AFF1 protein levels in human BxPC-3 cells incubated for 16 hrs by proteomic analysis; format: functional; summary of the method: as §1
[20] = Upregulation of ABCB6 protein levels in human BxPC-3 cells incubated for 16 hrs by proteomic analysis; format: functional; summary of the method: as §1
[21] = Upregulation of BACH1 protein levels in human BxPC-3 cells incubated for 16 hrs by proteomic analysis; format: functional; summary of the method: as §1
[22] = target: Protein cereblon/Signal transducer and activator of transcription 3 (Homo sapiens, UniProt P40763+Q96SW2); assay: Protac activity at CRBN/STAT3 in human BxPC-3 cells assessed as decrease in STAT3 expression level at 5 uM after 16 hrs by western blot analysis; format: cell-based
Summary of the method: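 BxPC-3 cells seeded at 500 × 10^3 per well in 6-well plates, treated 16 h. Sonication lysis at 4 °C in Tris/NaCl/Triton/SDS buffer pH 7.4 with protease and phosphatase inhibitors, BCA protein assay, SDS-PAGE, PVDF transfer. Probed for STAT3, pSTAT3 and NQO1 with GAPDH loading control; fluorescent secondary detection.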

[23] = Upregulation of HMGCR protein levels in human BxPC-3 cells incubated for 16 hrs by proteomic analysis; format: functional; summary of the method: as §1
[24] = target: Protein cereblon/SET domain-containing protein 4 (Homo sapiens) (UniProt Q96SW2+Q9NVD3); assay: Protac activity at CRBN/SETD4 in human BxPC-3 cells assessed as SETD4 degradation incubated for 16 hrs by proteomic analysis; format: cell-based; summary of the method: as §2
[25] = Upregulation of GDF15 protein levels in human BxPC-3 cells incubated for 16 hrs by proteomic analysis; format: functional; summary of the method: as §1
[26] = target: Protein cereblon/Cold shock domain-containing protein E1 (Homo sapiens) (UniProt Q96SW2+O75534); assay: Protac activity at CRBN/CSDE1 in human BxPC-3 cells assessed as CSDE1 degradation incubated for 16 hrs by proteomic analysis; format: cell-based; summary of the method: as §2
Chain of Protein cereblon/Cold shock domain-containing protein E1 (Homo sapiens) (O75534 whole entry, looked up, the tested form may be a part): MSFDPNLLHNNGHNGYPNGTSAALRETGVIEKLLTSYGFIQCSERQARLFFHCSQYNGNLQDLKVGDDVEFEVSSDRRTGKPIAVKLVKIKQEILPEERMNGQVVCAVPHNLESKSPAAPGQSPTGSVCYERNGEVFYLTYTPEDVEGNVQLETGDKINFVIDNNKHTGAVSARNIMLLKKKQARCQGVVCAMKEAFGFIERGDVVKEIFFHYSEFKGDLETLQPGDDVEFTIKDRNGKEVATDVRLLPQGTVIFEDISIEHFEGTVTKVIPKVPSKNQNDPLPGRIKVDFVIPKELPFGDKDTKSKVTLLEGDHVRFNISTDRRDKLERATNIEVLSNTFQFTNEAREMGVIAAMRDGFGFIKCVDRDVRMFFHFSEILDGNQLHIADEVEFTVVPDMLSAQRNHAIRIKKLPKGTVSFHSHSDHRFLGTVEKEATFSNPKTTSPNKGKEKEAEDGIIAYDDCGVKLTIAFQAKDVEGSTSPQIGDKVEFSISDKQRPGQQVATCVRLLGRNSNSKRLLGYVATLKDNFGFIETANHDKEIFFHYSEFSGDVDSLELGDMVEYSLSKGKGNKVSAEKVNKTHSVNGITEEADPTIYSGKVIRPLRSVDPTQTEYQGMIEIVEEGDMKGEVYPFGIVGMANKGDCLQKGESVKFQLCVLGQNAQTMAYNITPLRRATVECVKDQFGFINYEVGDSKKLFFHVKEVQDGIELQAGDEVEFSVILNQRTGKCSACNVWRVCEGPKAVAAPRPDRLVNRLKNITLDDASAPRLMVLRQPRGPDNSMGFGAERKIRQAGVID
Chain of Protein cereblon/Cold shock domain-containing protein E1 (Homo sapiens) (Q96SW2 whole entry, looked up, the tested form may be a part): as the sequence (Q96SW2 whole entry, looked up) above

With `O=C1CCC(N2C(=O)c3cccc(NCCCCCC4CCN(CCNC(=O)c5cc6c(o5)C(=O)c5ccccc5C6=O)CC4)c3C2=O)C(=O)N1` (stereo unspecified) the log2FC [1] was 1.04, the log2FC [2] was -0.64 and the IC50 (BXPC-3 [3]) was 2100 nM. It also gave a log2FC [4] of -0.69, a log2FC [5] of 0.73 and a log2FC [6] of -0.84. The “Ratio IC50” value [7] was 7, the log2FC [8] was -0.73 and the log2FC [9] was 1.35. It also gave a log2FC [10] of -0.63, a log2FC [11] of -1.02 and an IC50 (BXPC-3 [12]) of 1200 nM. For the same compound, the log2FC [13] was -0.67, the log2FC [14] was -0.67 and the log2FC [15] was -0.59. The Activity (BXPC-3 [16]) was “inactive”, the log2FC [17] was -0.63 and the inhibition (BXPC-3 [18]) was “Active”. For the same compound, the log2FC [19] was 0.67, the log2FC [20] was 0.68 and the log2FC [21] was 0.6. The Activity [22] was “Active”, the log2FC [23] was 0.83 and the log2FC [24] was -0.86. It also gave a log2FC [25] of 0.69 and a log2FC [26] of -0.75.
